CAL PDZ FP-1 – CAL PDZ peptide-binding inhibitors, primary screen, biochemical, fluorescence polarization, Cer-tagged CAL PDZ, HTS; purified CAL PDZ, TMR-peptide fluorescence polarization, 1 h; AID 504414, 2011; inhibition, % at 20 µM; 330,000 tested, 0.02% active; Golgi-associated PDZ and coiled-coil motif-containing protein (Homo sapiens), Q9HD26;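 active = highest replicate inhibition of at least 40%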;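 note: plate controls were DMSO neutral control wells for no effect and unlabeled competitor peptide control wells for full effect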
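System: tagged CAL PDZ domain. Schedule: 1 h room-temperature incubation prior to read. Signal: fluorescence polarization (mP). Measure: percent inhibition from loss of millipolarization.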
Rce1 inh – yeast Rce1p protease inhibitors, primary screen, biochemical, fluorescence, cell-free homogeneous; CAAX prenyl protease 2 (Saccharomyces cerevisiae (strain ATCC 204508 / S288c)), Q03530; yeast membranes, quenched prenylated peptide cleavage fluorescence; calls only; 290,000 tested, 0.27% active; AID 2563, 2010;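 active = fall in fluorescence gain of 50% or more versus controls, with final raw signal at or below 3038400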;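 note: plate controls were neutral control wells for no effect and wells lacking membranes for full effect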
Target sequence (Q03530 whole entry, looked up): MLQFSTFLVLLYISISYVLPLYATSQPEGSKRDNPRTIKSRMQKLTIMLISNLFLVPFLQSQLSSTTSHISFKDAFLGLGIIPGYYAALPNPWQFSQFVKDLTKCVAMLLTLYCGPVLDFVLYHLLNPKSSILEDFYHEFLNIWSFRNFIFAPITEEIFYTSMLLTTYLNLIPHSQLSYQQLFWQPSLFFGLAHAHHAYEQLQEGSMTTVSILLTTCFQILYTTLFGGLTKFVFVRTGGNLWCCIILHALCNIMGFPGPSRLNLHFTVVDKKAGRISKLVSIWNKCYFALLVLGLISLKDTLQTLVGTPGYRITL
CAL PDZ FP-2 – untagged CAL PDZ binding inhibitors, primary screen, biochemical, fluorescence polarization, HTS; Golgi-associated PDZ and coiled-coil motif-containing protein (Homo sapiens), Q9HD26; purified CAL PDZ, TMR-peptide fluorescence polarization, 1 h; inhibition, % at 24.9 µM; 300,000 tested, 0.92% active;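 active = mean inhibition of at least 30% with at least half of replicates also reaching 30%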;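 note: 0% = DMSO neutral control and 100% = excess unlabeled competitor peptide PRC23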
AI-2 QS mod – Vibrio harveyi AI-2 quorum sensing modulators, primary screen, JMH597 strain, luminescence/OD600 ratio; Vibrio harveyi JMH597 AI-2 luminescence/OD600 ratio, 9 h; stronger effect = lower value; strain lacks LuxN and CqsS sensors; 0 = neutral-control median; activity change, % at 7.5 µM; 300,000 tested, 0.4% active; in the data active = activity change below about -75%, passing the limit was not always enough;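 note: luminescence divided by OD600 gain over 9 h not by final OD600 alone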
ARNT TACC3 PPI – disruptors of ARNT/TACC3 protein interaction, primary screen, biochemical, AlphaScreen, single concentration | inhibition, % at 9.99 µM | AlphaScreen His-ARNT PAS-B/GST-TACC3 binding, luminescence; TACC3 fragment carries E629A point mutation | Transforming acidic coiled-coil-containing protein 3 (Homo sapiens), Q9Y6A5 | 390,000 tested, 0.66% active | AID 623870, 2012;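 active = mean inhibition of replicates at least 50% and at least half of replicates each reaching 50%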;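 note: 0% = complete ARNT plus TACC3 wells and 100% = ARNT alone without TACC3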
An asterisk follows results filed as active; i = inactive; ? = inconclusive; nt = no result given; + = active, no number. This is a sample that favours compounds with a hit; in the whole collection about 1.7% have one here.

SMILES | CAL PDZ FP-1 | Rce1 inh | CAL PDZ FP-2 | AI-2 QS mod | ARNT TACC3 PPI
C[C@H](CO)N1C[C@H](C)[C@@H](CN(C)C(=O)Nc2ccccc2F)OCc2cnnn2CCCC1=O | nt | nt | nt | nt | -4
COc1cccc(/C=N/NC(=O)CSc2cccc3cccnc23)c1 | -2 | i | nt | 15 | 96*
N#Cc1cccc(NC(=O)CN2C(=O)NC3(CCCCCC3)C2=O)c1 | 0 | nt | -2 | nt | 4
Cc1ccc(S(=O)(=O)N(C)C[C@H]2Oc3c(NC(=O)NC4CCCCC4)cccc3C(=O)N([C@@H](C)CO)C[C@H]2C)cc1 | nt | nt | nt | nt | 0
O=C(NCC1CCOCC1)C1CCC(=O)N(Cc2cccc(C(F)(F)F)c2)C1 (centres undefined) | -1 | i | 32* | 9 | -1
CCCc1cc(CNC(=O)C2CCC(=O)N(CCc3cccc(F)c3)C2)on1 (centres undefined) | -1 | i | 35* | 7 | -1
O=C1NCC2=C1C(c1ccccc1)Nc1ccccc1N2 (centres undefined) | -6 | i | -7 | 18 | +
CCCNC(=O)N(C)C[C@@H]1Oc2ncc(-c3ccc(OC)cc3)cc2C(=O)N([C@H](C)CO)C[C@H]1C | nt | nt | nt | nt | -5
Cc1cc2oc(=O)cc(CN3CCOCC3)c2cc1C(C)C | -1 | nt | 62* | 19 | nt
O=C(OCC(=O)N1CCCc2ccccc21)c1cc(S(=O)(=O)N2CCOCC2)ccc1F | -1 | i | -3 | 19 | -3
Cc1c(C)c2c(OCC(=O)N3CCC[C@H]3C(=O)O)cc3c(c2oc1=O)CCC(C)(C)O3 | -1 | ? | 0 | 28 | 128*
CNS(=O)(=O)c1cc(C(=O)O)ccc1OC | nt | i | -2 | 19 | -1
O=C(CSc1ccccn1)N/N=C/c1ccccc1[N+](=O)[O-] | -2 | i | 3 | 14 | -4
CC(C)(C)[C@H]1COC(=O)CCCC/C=C\C[C@H](CC(=O)N(CCO)Cc2ccccc2)C(=O)N1 | -1 | nt | 106* | nt | 1
COc1ccc(OC)c(NC(=O)c2ccc(OC3CSC3)cc2)c1 | 28 | i | 55* | -4 | -1
COc1ccc(N2C(=O)CCC(C(=O)N3CCC(C(N)=O)CC3)C2c2ccc(F)cc2)cc1 (centres undefined) | -1 | i | -1 | 23 | -6
COc1ccc(OC)c(S(=O)(=O)N2CCC(C(=O)NCCc3ccc(OC)c(OC)c3)CC2)c1 | 0 | i | 7 | 31 | 1
COc1cc2[nH]c(=S)nc(NCCCOC(C)C)c2cc1OC | -2 | i | 42* | 22 | 55*
CCOC(=O)C1(CCCc2ccccc2)CCN(Cc2cnn(C)c2)CC1 | 0 | i | 75* | -9 | -4
COc1ccccc1-c1ccc2c(c1)[C@@H]1[C@@H](CCN1C(=O)C1CC1)[C@@H](CO)N2 | nt | nt | nt | nt | 0
COc1ccc(NC(=O)CSc2nnc(N)n2CC(=O)Nc2ccc(OC)cc2)cc1 | 0 | i | 52* | 16 | -4
COCCN1C(=O)N[C@@H](c2ccccc2)[C@@H](C(=O)OC)[C@H]1C | 1 | i | 1 | 1 | nt
O=C(CSc1ccccc1)N1CCCC(Nc2ccccc2)C1 (centres undefined) | 1 | i | 61* | 16 | 0
CCOC(=O)c1c(-c2ccccc2)c2cc(OC)ccc2n1CCCN(C)C | -1 | i | 8 | 38 | 10
Fc1ccccc1CSc1nnc(-c2cccnc2)o1 | -2 | i | 3 | -92* | -6
SMILES | CAL PDZ FP-1 | Rce1 inh | CAL PDZ FP-2 | AI-2 QS mod | ARNT TACC3 PPI
CCN1CCN(CC(O)COc2ccc(C)c(C)c2)CC1 (centres undefined) | 1 | i | -8 | 12 | -5
COc1ccccc1OCC(=O)N/N=C/c1cccc2cccnc12 | -2 | nt | nt | 37 | 78*
CCOC(=O)c1ccc(S(=O)(=O)NNC(=O)COc2ccc(C)cc2)cc1 | -2 | i | -2 | 4 | -11
c1ccc(NCc2nc(-c3ccccc3)no2)cc1 | -1 | i | 5 | -87* | 1
COC(=O)COc1ccc2cccc(-n3cnnn3)c2c1 | 0 | i | nt | 14 | 4
Cc1cc(N2CCOCC2)nc(C(C)C)n1 | -1 | i | -8 | -3 | 34
CC(=O)OCCNc1cc(N2CCN(C)CC2)c2noc3c2c1C(=O)c1ccccc1-3 | 0 | nt | nt | nt | 49*
COc1ccc2c(n1)Sc1nc3ccccc3nc1N2 | -2 | i | -1 | 6 | 8.9*
Cc1ccc(C(C)C)c(OCc2nc(-c3nonc3N)no2)c1 | -1 | i | nt | -85* | -9
Cc1ccc(C(=O)N/C(=C/c2ccco2)C(=O)Nc2cccc(C(=O)O)c2)cc1 | nt | + | nt | 9 | nt
Cc1ccccc1-n1nc(C)c2cc(C(=O)N3CCN(S(=O)(=O)c4ccc(Cl)cc4)CC3)sc21 | -1 | i | -2 | 22 | -77
CC(=O)Nc1cc2c(cc1Cl)-c1ccccc1C2O (centres undefined) | -3 | nt | -3 | nt | -4
N/C(=N\S(=O)(=O)c1cc(C(F)(F)F)cc(C(F)(F)F)c1)c1ccncc1 | 0 | i | -5 | 4 | -8
COc1ccc(S(=O)(=O)Nc2cccc3c2O[C@H](CN(C)CC2CC2)[C@@H](C)CN([C@H](C)CO)C3=O)cc1 | -1 | nt | -1 | nt | 0
CS(=O)(=O)c1ccccc1-c1nc(-c2ccc(C(F)(F)F)cc2)no1 | 0 | i | 0 | -5 | -9
CCN1/C(=C\C(=S)Nc2ccccc2)Sc2ccccc21 | 0 | i | -3 | 2 | 2
CN(C)S(=O)(=O)c1ccc(NC(=O)/C=C/c2ccccc2Cl)cc1 | -4 | + | -5 | -93* | 32
O=C(CSc1nnnn1-c1ccc(O)cc1)c1cc2ccccc2o1 | -1 | i | -4 | -77* | -3
CN(C)c1nc(N/N=C/c2ccccc2O)nc(Nc2ccc(F)cc2)n1 | 0 | i | 3 | 22 | 47*
